Source: ChEMBL document CHEMBL3352737, “Discovery of potent and selective spiroindolinone MDM2 inhibitor, RO8994, for cancer therapy” (Bioorg Med Chem, 2014)

Experiments:
[1] = Antiproliferative activity against wild-type p53 expressing human HCT116 cells assessed as inhibition of cell proliferation by MTT assay; type: functional, cell-based; conditions: HCT-116
RKO = assay: Antiproliferative activity against wild-type p53 expressing human RKO cells assessed as inhibition of cell proliferation by MTT assay; type: functional, cell-based
SW480 = assay: Antiproliferative activity against p53 mutant expressing human SW480 cells assessed as inhibition of cell proliferation by MTT assay; type: functional, cell-based
MDA-MB-435 = assay: Antiproliferative activity against p53 mutant expressing human MDA-MB-435 cells assessed as inhibition of cell proliferation by MTT assay; type: functional, cell-based
[2] = biological target: T1, Tumour suppressor p53/oncoprotein Mdm2 (Homo sapiens, UniProt Q00987); assay: Inhibition of p53-MDM2 (unknown origin) interaction using 0.2% BSA buffer after 1 hr by HTRF assay; type: protein assay
T1 sequence (P04637 whole entry): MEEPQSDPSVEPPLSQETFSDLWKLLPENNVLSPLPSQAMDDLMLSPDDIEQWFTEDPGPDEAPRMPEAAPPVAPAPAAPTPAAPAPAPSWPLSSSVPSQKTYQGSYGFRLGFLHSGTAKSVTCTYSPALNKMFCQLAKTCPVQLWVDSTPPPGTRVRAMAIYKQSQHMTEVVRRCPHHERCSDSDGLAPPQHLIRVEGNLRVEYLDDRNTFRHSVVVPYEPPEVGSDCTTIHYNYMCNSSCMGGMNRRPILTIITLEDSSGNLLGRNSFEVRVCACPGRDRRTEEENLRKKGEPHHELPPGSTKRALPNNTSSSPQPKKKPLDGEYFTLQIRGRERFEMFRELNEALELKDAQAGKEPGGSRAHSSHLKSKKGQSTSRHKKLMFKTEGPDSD
T1 sequence (Q00987 whole entry): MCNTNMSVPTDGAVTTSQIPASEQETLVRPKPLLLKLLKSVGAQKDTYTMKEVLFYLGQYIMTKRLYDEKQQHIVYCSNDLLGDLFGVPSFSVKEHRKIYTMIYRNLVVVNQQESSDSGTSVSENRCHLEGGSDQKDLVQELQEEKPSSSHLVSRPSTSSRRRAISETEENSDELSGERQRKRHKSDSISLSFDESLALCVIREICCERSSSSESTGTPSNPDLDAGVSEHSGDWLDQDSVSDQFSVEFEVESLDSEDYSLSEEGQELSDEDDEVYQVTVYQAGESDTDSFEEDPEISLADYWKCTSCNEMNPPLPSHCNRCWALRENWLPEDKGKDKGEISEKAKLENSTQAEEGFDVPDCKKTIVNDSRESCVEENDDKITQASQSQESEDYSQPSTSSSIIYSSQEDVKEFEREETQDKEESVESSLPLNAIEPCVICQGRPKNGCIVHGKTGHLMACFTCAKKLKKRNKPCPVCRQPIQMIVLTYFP

[3] = biological target: T1, Tumour suppressor p53/oncoprotein Mdm2; assay: Inhibition of p53-MDM2 (unknown origin) interaction using 0.02% BSA buffer after 1 hr by HTRF assay; type: protein assay
[4] = Cmax in C57 mouse at 25 mg/kg, po; type: ADME, organism-based; parameters: dose 25 mg/kg, route oral; conditions: in vivo
Procedure, shortened: (§1)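 Male C57 mice received a single dose, given orally or intravenously in separate arms. Plasma pharmacokinetic parameters were derived from the resulting concentration–time data and reported as means.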

[5] = Total plasma clearance in C57 mouse at 5 mg/kg, iv; type: ADME, organism-based; parameters: dose 5 mg/kg, route intravenous; procedure, shortened: as §1
[6] = Apparent terminal half life in C57 mouse at 5 mg/kg, iv; type: ADME, organism-based; parameters: dose 5 mg/kg, route intravenous; conditions: in vivo, read-out: betat1/2(app) (converted); procedure, shortened: as §1
[7] = Oral bioavailability in C57 mouse at 25 mg/kg; type: ADME, organism-based; conditions: in vivo; procedure, shortened: as §1
[8] = Cmax in C57 mouse at 50 mg/kg, po; type: ADME, organism-based; parameters: dose 50 mg/kg, route oral; conditions: in vivo; procedure, shortened: as §1
[9] = Oral bioavailability in C57 mouse at 50 mg/kg; type: ADME, organism-based; conditions: in vivo; procedure, shortened: as §1

| Structure (SMILES) | IC50 (SW480) [nM] | IC50 (MDA-MB-435) [nM] | IC50 [2] [nM] | IC50 [3] [nM] | Cmax [4] [ng/mL] | clearance [5] [mL/min/kg] | half-life [6] [h] | bioavailability [7] [%] | Cmax [8] [ng/mL] | bioavailability [9] [%] | IC50 [1] [nM] | IC50 (RKO) [nM] |
| --- | --- | --- | --- | --- | --- | --- | --- | --- | --- | --- | --- | --- |
| COc1cc(NC(=O)[C@@H]2N[C@@H](CC(C)(C)C)[C@@]3(C(=O)Nc4cc(Cl)ccc43)[C@H]2c2cccc(Cl)c2F)ccc1C(=O)O | 14400 | 11500 | – | – | – | – | – | – | – | – | 50 | 240 |
| COc1cc(NC(=O)[C@H]2N[C@H](CC(C)(C)C)[C@]3(C(=O)Nc4cc(Cl)ccc43)[C@@H]2c2cccc(Cl)c2F)ccc1C(=O)O | – | – | 3740 | 3090 | – | – | – | – | – | – | – | – |
| COc1cc(C(=O)O)ccc1NC(=O)[C@@H]1N[C@@H](CC(C)(C)C)[C@@]2(C(=O)Nc3cc(Cl)ccc32)[C@H]1c1cccc(Cl)c1F | 9800 | 12100 | – | – | 800 | 34.6 | 11.1 | 21 | – | – | 10 | 20 |
| CC(C)(C)C[C@@H]1N[C@@H](C(=O)Nc2ccc(C(N)=O)cc2)[C@H](c2cccc(Cl)c2F)[C@]12C(=O)Nc1cc(Cl)ccc12 | 14300 | 11600 | 5 | 5 | – | 3.5 | 10.4 | – | 8300 | 63 | 70 | 150 |
| CC(C)(C)C[C@@H]1N[C@@H](C(=O)Nc2ccc(OCCO)cc2)[C@H](c2cccc(Cl)c2F)[C@]12C(=O)Nc1cc(Cl)ccc12 | 11300 | 10800 | 8 | – | – | – | – | – | – | – | 180 | 280 |
| COc1cc(C(N)=O)ccc1NC(=O)[C@@H]1N[C@@H](CC(C)(C)C)[C@@]2(C(=O)Nc3cc(Cl)cc(F)c32)[C@H]1c1cccc(Cl)c1F | 10500 | 12000 | 6 | – | – | – | – | – | – | – | 120 | 80 |
| CC(C)(C)C[C@@H]1N[C@@H](C(=O)Nc2ccc(C(N)=O)cc2)[C@H](c2cccc(Cl)c2F)[C@]12C(=O)Nc1cc(Cl)c(F)cc12 | 15200 | 10900 | – | – | – | 2.6 | 8.8 | – | 8700 | 45 | 180 | 430 |
| CC(=O)N1CCCC([C@]2(Cc3cccc(Cl)c3)C(=O)Nc3cc(Cl)ccc32)C1 (stereo partly specified) | – | – | 3900 | – | – | – | – | – | – | – | – | – |

More lines, in order of falling IC50 (SW480), values ahead:

| IC50 (SW480) [nM] | IC50 (MDA-MB-435) [nM] | IC50 [2] [nM] | IC50 [3] [nM] | Cmax [4] [ng/mL] | clearance [5] [mL/min/kg] | half-life [6] [h] | bioavailability [7] [%] | Cmax [8] [ng/mL] | bioavailability [9] [%] | Structure (SMILES) | IC50 [1] [nM] | IC50 (RKO) [nM] |
| --- | --- | --- | --- | --- | --- | --- | --- | --- | --- | --- | --- | --- |
| 7500 | 9400 | 18 | 15 | – | – | – | – | – | – | COc1cc(C(N)=O)ccc1NC(=O)[C@@H]1N[C@@H](CC(C)(C)C)[C@@]2(C(=O)Nc3c2ccc(Cl)c3F)[C@H]1c1cccc(Cl)c1F (racemic) | 670 | 1080 |
| 7100 | 10000 | 7 | 7 | – | 3.4 | 15.3 | – | 13100 | 75 | CC(C)(C)C[C@@H]1N[C@@H](C(=O)Nc2ccc(C(N)=O)cc2F)[C@H](c2cccc(Cl)c2F)[C@]12C(=O)Nc1cc(Cl)ccc12 | 120 | 220 |
| 4450 | 9500 | – | – | 4300 | 6.7 | 6.6 | 55 | – | – | COc1cc(OCCO)ccc1NC(=O)[C@@H]1N[C@@H](CC(C)(C)C)[C@@]2(C(=O)Nc3cc(Cl)ccc32)[C@H]1c1cccc(Cl)c1F | 8 | 16 |
| 3960 | 6920 | – | – | – | – | – | – | – | – | COc1cc(NC(=O)[C@@H]2N[C@@H](CC(C)(C)C)[C@@]3(C(=O)Nc4cc(Cl)ccc43)[C@H]2c2cccc(Cl)c2F)ccc1C(N)=O | 80 | 90 |
